Reference: article PMC11904594 (Current Research in Microbial Sciences, 2025)
Values after ≈ are worked out from the molar mass of the structure shown.

Legend:
[1] = tested on: 11 bacterial strains (S. aureus, P. aeruginosa, A. baumannii, K. pneumoniae, E. coli); assay: Antimicrobial activity screening, summary over groups of strains; format: cell-based; details: 50 µg/ml screen
[2] = tested on: P. aeruginosa ATCC 27,853; assay: MIC, broth microdilution; format: cell-based, Pseudomonas aeruginosa; details: MHB II, 10^6 CFU/ml, 37 °C, 24 h, triplicate
Procedure, shortened: (§1)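 Broth microdilution per CLSI. Strains were freshly plated on LB agar from glycerol stocks; the colistin-resistant lpxD mutant was plated on LB with 10 µg/ml colistin. Inoculum was 10^6 CFU/ml in Mueller Hinton broth II with two-fold dilutions of test compound from 100 to 0.10 µg/ml, incubated at 37 °C for 24 h. MIC was the lowest concentration with no growth.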

P. aeruginosa (ST175–1) [3] = assay: MIC, broth microdilution; format: cell-based, Pseudomonas aeruginosa; details: MHB II, 10^6 CFU/ml, 37 °C, 24 h, triplicate
Procedure, shortened: as §1

A. baumannii IB010 [4] = assay: MIC, broth microdilution; format: cell-based, Acinetobacter baumannii; details: MHB II, 10^6 CFU/ml, 37 °C, 24 h, triplicate
Procedure, shortened: as §1

A. baumannii Ab-1 [5] = assay: Minimum bactericidal concentration; format: cell-based, Acinetobacter baumannii; details: lowest concentration reducing at least 99.9 % of growth, plated on LB, 37 °C, 24 h, triplicate
A. baumannii Ab-1 [6] = assay: Inhibition of biofilm formation; format: cell-based, Acinetobacter baumannii; details: ¼ MIC
Procedure, shortened: (§2)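 Medium was discarded, wells washed with PBS, and biofilm stained with 1 % crystal violet for 15 min at room temperature. After two PBS washes, stain was eluted in 70 % ethanol and read at 595 nm. SBF = (OD595 − OD595 […])/OD600: weak ≤0.5, moderate 0.5–1, strong >1. Triplicate; Kruskal-Wallis with Dunn's test.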

[7] = tested on: K. pneumoniae ATCC 43,816; assay: Inhibition of biofilm formation; format: cell-based, Klebsiella pneumoniae; details: ¼ MIC
Procedure, shortened: as §2

E. coli ATCC 25,922 [8] = assay: Minimum bactericidal concentration; format: cell-based, Escherichia coli; details: lowest concentration reducing at least 99.9 % of growth, plated on LB, 37 °C, 24 h, triplicate
[9] = tested on: P. aeruginosa ATCC 27,853; assay: Minimum bactericidal concentration; format: cell-based, Pseudomonas aeruginosa; details: lowest concentration reducing at least 99.9 % of growth, plated on LB, 37 °C, 24 h, triplicate
E. coli ESBL 1057.1 [10] = assay: MIC, broth microdilution; format: cell-based, Escherichia coli; details: MHB II, 10^6 CFU/ml, 37 °C, 24 h, triplicate
Procedure, shortened: as §1

A. baumannii ATCC 19,606 [11] = assay: MIC, broth microdilution; format: cell-based, Acinetobacter baumannii; details: MHB II, 10^6 CFU/ml, 37 °C, 24 h, triplicate
Procedure, shortened: as §1

[12] = tested on: K. pneumoniae ATCC 43,816; assay: Minimum bactericidal concentration; format: cell-based, Klebsiella pneumoniae; details: lowest concentration reducing at least 99.9 % of growth, plated on LB, 37 °C, 24 h, triplicate
S. aureus MRSA USA 300 [13] = assay: MIC, broth microdilution; format: cell-based, Staphylococcus aureus; details: MHB II, 10^6 CFU/ml, 37 °C, 24 h, triplicate
Procedure, shortened: as §1

P. aeruginosa ST175–1 = assay: Inhibition of biofilm formation; format: cell-based, Pseudomonas aeruginosa; details: ¼ MIC
Procedure, shortened: as §2

A. baumannii IB010 [14] = assay: Minimum bactericidal concentration; format: cell-based, Acinetobacter baumannii; details: lowest concentration reducing at least 99.9 % of growth, plated on LB, 37 °C, 24 h, triplicate
S. aureus ATCC 29,213 [15] = assay: Minimum bactericidal concentration; format: cell-based, Staphylococcus aureus; details: lowest concentration reducing at least 99.9 % of growth, plated on LB, 37 °C, 24 h, triplicate
E. coli ATCC 25,922 [16] = assay: MIC, broth microdilution; format: cell-based, Escherichia coli; details: MHB II, 10^6 CFU/ml, 37 °C, 24 h, triplicate
Procedure, shortened: as §1

A. baumannii ATCC 19,606 [17] = assay: Inhibition of biofilm formation; format: cell-based, Acinetobacter baumannii; details: ¼ MIC
Procedure, shortened: as §2

K. pneumoniae CG258 [18] = assay: Time-kill assay; format: cell-based, Klebsiella pneumoniae; details: peptide at 2× MIC, 24 h
Procedure, shortened: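 Broth without compound was the growth control. Samples taken at 0, 3, 6 and 24 h were diluted and plated on MH II agar for CFU counts. Each curve was run at least in duplicate.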

K. pneumoniae CG258 [19] = assay: MIC, broth microdilution; format: cell-based, Klebsiella pneumoniae; details: MHB II, 10^6 CFU/ml, 37 °C, 24 h, triplicate
Procedure, shortened: as §1

Stability in human serum = format: in vitro ADME; details: 25 % (v/v)
Procedure, shortened: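 Test compound was added to RPMI with human serum pre-equilibrated at 37 °C, giving 333.33 µM final compound and 25 % (v/v) final serum. Mixtures were stirred at 37 °C for 10, 30, 45 or 60 min. Proteins were precipitated with 96 % ethanol, cooled at 4 °C for 15 min and spun at 14,000 g. Supernatants were run on C18 RP-HPLC (TFA/CH3CN gradient, 220 nm); degradation was taken from loss of native peak area. Duplicate.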

K. pneumoniae CG258 [20] = assay: Inhibition of biofilm formation; format: cell-based, Klebsiella pneumoniae; details: ¼ MIC
Procedure, shortened: as §2

A. baumannii ATCC 19,606 [21] = assay: Minimum bactericidal concentration; format: cell-based, Acinetobacter baumannii; details: lowest concentration reducing at least 99.9 % of growth, plated on LB, 37 °C, 24 h, triplicate
P. aeruginosa (ST175–1) [22] = assay: Minimum bactericidal concentration; format: cell-based, Pseudomonas aeruginosa; details: lowest concentration reducing at least 99.9 % of growth, plated on LB, 37 °C, 24 h, triplicate
K. pneumoniae CG258 [23] = assay: Minimum bactericidal concentration; format: cell-based, Klebsiella pneumoniae; details: lowest concentration reducing at least 99.9 % of growth, plated on LB, 37 °C, 24 h, triplicate
[24] = tested on: K. pneumoniae ATCC 43,816; assay: MIC, broth microdilution; format: cell-based, Klebsiella pneumoniae; details: MHB II, 10^6 CFU/ml, 37 °C, 24 h, triplicate
Procedure, shortened: as §1

A. baumannii Ab-1 [25] = assay: MIC, broth microdilution; format: cell-based, Acinetobacter baumannii; details: MHB II, 10^6 CFU/ml, 37 °C, 24 h, triplicate
Procedure, shortened: as §1

E. coli ESBL 1057.1 [26] = assay: Minimum bactericidal concentration; format: cell-based, Escherichia coli; details: lowest concentration reducing at least 99.9 % of growth, plated on LB, 37 °C, 24 h, triplicate
11 bacterial strains = assay: MBC, summary over all strains; format: cell-based; details: highest value over all strains, converted to molar
Procedure, shortened: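 The no-peptide growth well, serially diluted and plated, served as reference. Percent growth was calculated from CFU counts; MBC was the lowest concentration giving ≥99.9 % reduction (CLSI). Triplicate.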

[27] = tested on: Galleria mellonella larvae; assay: In vivo toxicity in Galleria mellonella larvae; details: G. mellonella larvae, 50 µg/larvae (10 μl of 5 mg/ml), 30 °C, N=10 per group
Procedure, shortened: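 Sixth-instar Galleria mellonella larvae (200–300 mg) were held in sawdust at 4 °C until use. Groups of ten were injected with 10 μl of test compound, colistin or 0.9 % NaCl saline control into the second rear proleg, then kept at 30 °C.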

S. aureus MRSA USA 300 [28] = assay: Minimum bactericidal concentration; format: cell-based, Staphylococcus aureus; details: lowest concentration reducing at least 99.9 % of growth, plated on LB, 37 °C, 24 h, triplicate
S. aureus ATCC 29,213 [29] = assay: MIC, broth microdilution; format: cell-based, Staphylococcus aureus; details: MHB II, 10^6 CFU/ml, 37 °C, 24 h, triplicate
Procedure, shortened: as §1

**Q.** Which “growth inhibition for all Gram-negative strains tested” value [1] does the source give for `CC[C@H](C)[C@H](NC(=O)[C@H](CCCCN)NC(=O)[C@H](CCCCN)NC(=O)[C@@H](Cc1ccccc1)NC(=O)[C@H](CC(C)C)NC(=O)[C@H](CCCCN)NC(=O)[C@@H](N)CCCCN)C(=O)N[C@@H](CC(C)C)C(=O)N[C@@H](CCCCN)C(=O)N[C@@H](Cc1ccc(O)cc1)C(=O)N[C@@H](CC(C)C)C(N)=O` [BP143] here?
**A.** ≥ 83%

**Q.** With `CC[C@H](C)[C@H](NC(=O)[C@H](CCCCN)NC(=O)[C@H](CCCCN)NC(=O)[C@H](Cc1ccccc1)NC(=O)[C@H](CC(C)C)NC(=O)[C@@H](CCCCN)NC(=O)[C@@H](N)CCCCN)C(=O)N[C@@H](CC(C)C)C(=O)N[C@@H](CCCCN)C(=O)N[C@@H](Cc1ccc(O)cc1)C(=O)N[C@@H](CC(C)C)C(N)=O` [BP145] as the compound, how does the MIC [2] read?
**A.** 50 µg/mL (≈ 35.2 µM)

**Q.** What about the MIC (P. aeruginosa (ST175–1) [3]) of the same compound?
**A.** 50 µg/mL (≈ 35.2 µM)

**Q.** What about the MIC (A. baumannii IB010 [4]) of the same compound?
**A.** 25 µg/mL (≈ 17.6 µM)

**Q.** And the MBC (A. baumannii Ab-1 [5])?
**A.** 12.5 µg/mL (≈ 8.8 µM)

**Q.** And the “SBF index compared to BP607” value (A. baumannii Ab-1 [6])?
**A.** reduced SBF indices compared to BP607

**Q.** And the “SBF index compared to BP607” value [7]?
**A.** reduced SBF indices compared to BP607

**Q.** What about the MBC (E. coli ATCC 25,922 [8]) of the same compound?
**A.** 6.25 µg/mL (≈ 4.4 µM)

**Q.** What about the MBC [9] of the same compound?
**A.** 50 µg/mL (≈ 35.2 µM)

**Q.** And the MIC (E. coli ESBL 1057.1 [10])?
**A.** 12.5 µg/mL (≈ 8.8 µM)

**Q.** What about the MIC (A. baumannii ATCC 19,606 [11]) of the same compound?
**A.** 6.25 µg/mL (≈ 4.4 µM)

**Q.** What about the MBC [12] of the same compound?
**A.** 25 µg/mL (≈ 17.6 µM)

**Q.** And the MIC (S. aureus MRSA USA 300 [13])?
**A.** 50 µg/mL (≈ 35.2 µM)

**Q.** What about the “SBF index compared to BP607” value (P. aeruginosa ST175–1) of the same compound?
**A.** reduced SBF indices compared to BP607

**Q.** And the MBC (A. baumannii IB010 [14])?
**A.** 25 µg/mL (≈ 17.6 µM)

**Q.** And the MBC (S. aureus ATCC 29,213 [15])?
**A.** 50 µg/mL (≈ 35.2 µM)

**Q.** And the MIC (E. coli ATCC 25,922 [16])?
**A.** 6.25 µg/mL (≈ 4.4 µM)

**Q.** What about the “SBF index compared to BP607” value (A. baumannii ATCC 19,606 [17]) of the same compound?
**A.** reduced SBF indices compared to BP607

**Q.** And the “bactericidal activity in time-kill assay” value (K. pneumoniae CG258 [18])?
**A.** bactericidal

**Q.** And the MIC (K. pneumoniae CG258 [19])?
**A.** 12.5 µg/mL (≈ 8.8 µM)

**Q.** What about the remaining at 1 h, 333.33 µM (Stability in human serum) of the same compound?
**A.** 35%

**Q.** What about the biofilm formation (K. pneumoniae CG258 [20]) of the same compound?
**A.** inhibited biofilm formation

**Q.** What about the MBC (A. baumannii ATCC 19,606 [21]) of the same compound?
**A.** 12.5 µg/mL (≈ 8.8 µM)

**Q.** What about the MBC (P. aeruginosa (ST175–1) [22]) of the same compound?
**A.** 50 µg/mL (≈ 35.2 µM)

**Q.** And the MBC (K. pneumoniae CG258 [23])?
**A.** 12.5 µg/mL (≈ 8.8 µM)

**Q.** And the MIC [24]?
**A.** 25 µg/mL (≈ 17.6 µM)

**Q.** What about the MIC (A. baumannii Ab-1 [25]) of the same compound?
**A.** 12.5 µg/mL (≈ 8.8 µM)

**Q.** And the MBC (E. coli ESBL 1057.1 [26])?
**A.** 12.5 µg/mL (≈ 8.8 µM)

**Q.** What about the “highest MBC observed” value (11 bacterial strains) of the same compound?
**A.** 0.035 mmol/L

**Q.** And the “survival after 24h” value [27]?
**A.** 70%

**Q.** What about the MBC (S. aureus MRSA USA 300 [28]) of the same compound?
**A.** 50 µg/mL (≈ 35.2 µM)

**Q.** And the MIC (S. aureus ATCC 29,213 [29])?
**A.** 50 µg/mL (≈ 35.2 µM)

**Q.** What about the “growth inhibition of all the strains” value ([1]; all strains, Gram-negative and Gram-positive) of the same compound?
**A.** ≈ 90%
